Broadly, the inhibition is the percentage by which the read-out fell short of the control. As usually defined, the logP is a log measure of how a compound divides between an organic and an aqueous phase. High values mean a more lipophilic compound, low ones a more hydrophilic compound. In general, pKd refers to the negative decadic logarithm of the Kd, by convention in mol/L. Broadly, the CLint scaled is a measure of how fast metabolising enzymes remove a compound, apart from limits set by blood flow. High values mean faster metabolism, low ones greater metabolic stability.

pKd: −log10 of the molar value. Values after ≈ are worked out from the molar mass of the structure shown.

The target of one series is Lanosterol 14-alpha demethylase (Aspergillus) (UniProt B8NUK6+Q9P8R0+G4WW85). The experiment in a line: Inhibition of Aspergillus fumigatus CYP51 assessed as reduction in [3-3H]eburicol 14alpha-demethylation at 0.75 uM preincubated for 60 secs followed by NADPH addition measured after 60 mins by RP-HPLC analysis relative to control.
Settings: not given
Summed up:
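E. coli-expressed, purified CYP51 (0.5 μM) with rat NADPH-P450 reductase (1.0 μM), 100 μM dilauroylphosphatidylcholine, isocitrate dehydrogenase/isocitrate NADPH regeneration, in 50 mM K phosphate pH 7.2 with 10% glycerol and 0.1% Triton X-100. [3-3H]eburicol 25 μM final, inhibitor 0.75 μM final (1.5:1:50 inhibitor:enzyme:substrate), 37 °C. Started with 100 μM NADPH, 60 min, EtOAc extraction, radio-HPLC. Percent inhibition, triplicate, mean ± SD.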
On to `O=C(N[C@@H](Cn1ccnc1)c1ccc(Cl)cc1Cl)c1ccc(-c2nnc(-c3ccc(F)c(F)c3)o2)cc1`, for which the inhibition turned out to be 58%.

Test system in a further series: not listed separately
As to the kind of experiment: Lipophilicity, log P of the compound. The series is classed as physicochemical. The following applies: octanol/water.
`O=C(N[C@@H](Cn1ccnc1)c1ccc(Cl)cc1Cl)c1ccc(-c2nnc(-c3ccc(F)c(F)c3)o2)cc1` showed a logP of 4.88.

The target of the next series is T1, Lanosterol 14-alpha demethylase (Aspergillus, UniProt B8NUK6+G4WW85+Q9P8R0).
T1 sequence (B8NUK6 whole entry): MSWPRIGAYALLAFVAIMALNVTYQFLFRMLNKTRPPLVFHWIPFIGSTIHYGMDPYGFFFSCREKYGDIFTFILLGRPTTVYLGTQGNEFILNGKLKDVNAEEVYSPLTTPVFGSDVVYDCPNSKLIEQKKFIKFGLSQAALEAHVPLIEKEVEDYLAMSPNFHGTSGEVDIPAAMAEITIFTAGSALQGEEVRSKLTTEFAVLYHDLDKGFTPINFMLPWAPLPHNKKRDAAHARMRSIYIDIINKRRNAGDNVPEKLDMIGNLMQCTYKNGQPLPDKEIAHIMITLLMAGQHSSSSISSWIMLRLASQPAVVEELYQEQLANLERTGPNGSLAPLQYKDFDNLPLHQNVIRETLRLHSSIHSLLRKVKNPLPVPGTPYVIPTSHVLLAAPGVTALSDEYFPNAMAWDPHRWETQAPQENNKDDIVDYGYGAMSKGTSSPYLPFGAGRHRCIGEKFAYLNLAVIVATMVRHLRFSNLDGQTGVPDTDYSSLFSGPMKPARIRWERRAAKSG
T1 sequence (Q9P8R0 whole entry): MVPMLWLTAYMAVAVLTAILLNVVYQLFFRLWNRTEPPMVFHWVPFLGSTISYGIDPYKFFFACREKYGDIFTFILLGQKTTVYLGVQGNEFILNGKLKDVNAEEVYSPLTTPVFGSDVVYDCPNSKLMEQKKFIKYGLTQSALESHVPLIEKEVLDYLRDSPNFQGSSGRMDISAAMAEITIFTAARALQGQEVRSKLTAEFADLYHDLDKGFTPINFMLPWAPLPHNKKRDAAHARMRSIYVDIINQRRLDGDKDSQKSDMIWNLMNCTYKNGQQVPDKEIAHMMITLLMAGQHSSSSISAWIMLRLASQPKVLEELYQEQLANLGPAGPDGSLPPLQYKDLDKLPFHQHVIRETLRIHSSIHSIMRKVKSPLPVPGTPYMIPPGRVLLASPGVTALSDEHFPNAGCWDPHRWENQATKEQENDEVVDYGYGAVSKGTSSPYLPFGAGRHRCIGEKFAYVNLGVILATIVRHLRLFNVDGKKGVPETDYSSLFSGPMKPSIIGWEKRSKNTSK
T1 sequence (G4WW85 whole entry): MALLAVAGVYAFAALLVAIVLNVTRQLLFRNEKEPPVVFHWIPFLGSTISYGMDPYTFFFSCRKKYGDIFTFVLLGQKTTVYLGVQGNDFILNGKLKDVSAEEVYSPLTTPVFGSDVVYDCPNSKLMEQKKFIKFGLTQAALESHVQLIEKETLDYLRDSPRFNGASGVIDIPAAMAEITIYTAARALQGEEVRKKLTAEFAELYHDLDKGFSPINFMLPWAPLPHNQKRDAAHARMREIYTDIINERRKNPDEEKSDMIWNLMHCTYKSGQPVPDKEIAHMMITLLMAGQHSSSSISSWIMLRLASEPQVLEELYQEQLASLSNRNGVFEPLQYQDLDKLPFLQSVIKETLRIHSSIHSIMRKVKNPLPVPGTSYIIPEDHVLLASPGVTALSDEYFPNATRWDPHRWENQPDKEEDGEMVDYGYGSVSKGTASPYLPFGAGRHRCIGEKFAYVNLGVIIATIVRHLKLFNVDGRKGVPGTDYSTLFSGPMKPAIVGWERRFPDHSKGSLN
As to the kind of experiment: Binding affinity to Aspergillus fumigatus CYP51 by spectral titration method. The following applies: read-out: Kd(app). Summed up:
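Purified CYP51 at 0.5 μM in 5 cm path cuvettes, titrated from 0.2 mM DMSO stocks over 0.1–0.8 μM ligand. Type II red shift of the Soret band (417 to 424 nm) followed as ΔA (Amax−Amin) in difference spectra. Kd obtained by fitting to the quadratic tight-binding equation using total ligand and enzyme concentrations.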
Regarding `O=C(N[C@@H](Cn1ccnc1)c1ccc(Cl)cc1Cl)c1ccc(-c2nnc(-c3ccc(F)c(F)c3)o2)cc1`, the pKd was 7.24.

In the case of `C[C@@H](c1ncncc1F)[C@](O)(Cn1cncn1)c1ccc(F)cc1F` [VORICONAZOLE], the pKd was 7.25.

Test system in another series: not listed separately
The experiment in a line: Half life in human liver microsomes at 1 uM preincubated for 5 mins followed by NADPH addition measured up to 45 mins by LC-MS/MS analysis. The following applies: 0.75 h. It counts as ADME, microsome. An outline of the steps:
(§1)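 Pooled liver microsomes (0.5 mg/mL; male CD-1 mouse, male Sprague Dawley rat, or mixed-gender human) with 1 μM compound in 100 mM potassium phosphate pH 7.4, 3 mM MgCl2, 37 °C with shaking. 5 min preincubation, then 1 mM NADPH. Aliquots at 0, 3, 7, 15, 25, 45 min quenched in cold CH3CN with carbamazepine internal standard, then LC/MS/MS. Triplicate; T1/2 = ln2/k from the slope of ln % remaining versus time.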
(Liver microsomes are vesicles of endoplasmic reticulum, rich in cytochrome P450 enzymes.)
In turn, `O=C(N[C@@H](Cn1ccnc1)c1ccc(Cl)cc1Cl)c1ccc(-c2nnc(-c3ccc(F)c(F)c3)o2)cc1` came in with a t1/2 of 2.77 h.

Test system in a further series: not listed separately
The experiment in a line: Half life in Sprague-Dawley rat liver microsomes at 1 uM preincubated for 5 mins followed by NADPH addition measured up to 45 mins by LC-MS/MS analysis. The series is classed as ADME, microsome. The following applies: 0.75 h. Summed up:
as §1
In turn, `O=C(N[C@@H](Cn1ccnc1)c1ccc(Cl)cc1Cl)c1ccc(-c2nnc(-c3ccc(F)c(F)c3)o2)cc1` yielded a t1/2 of 1.52 h.

Test system in another series: not listed separately
The experiment in a line: Half life in CD-1 mouse liver microsomes at 1 uM preincubated for 5 mins followed by NADPH addition measured up to 45 mins by LC-MS/MS analysis. The series is classed as ADME, microsome. As to conditions: 0.75 h. Summed up: as §1
For `O=C(N[C@@H](Cn1ccnc1)c1ccc(Cl)cc1Cl)c1ccc(-c2nnc(-c3ccc(F)c(F)c3)o2)cc1`, the t1/2 is 1.63 h.

Another series deals with Aspergillus fumigatus. As to the kind of experiment: Antifungal activity against Aspergillus fumigatus 1022 after 48 hrs by CLSI M38-A2 protocol based assay. The following applies: Aspergillus fumigatus, 1022, 48 h; read-out: MIC100. The series is classed as functional.
Consider `O=C(N[C@@H](Cn1ccnc1)c1ccc(Cl)cc1Cl)c1ccc(-c2nnc(-c3ccc(F)c(F)c3)o2)cc1`, for which the MIC was 0.29 µg/mL (≈ 0.537 µM).

The subject of another series is Aspergillus fumigatus. As to the kind of experiment: Antifungal activity against Aspergillus fumigatus 32820 after 48 hrs by CLSI M38-A2 protocol based assay. It counts as functional. As to conditions: Aspergillus fumigatus, 32820, 48 h; read-out: MIC100.
For the molecule `O=C(N[C@@H](Cn1ccnc1)c1ccc(Cl)cc1Cl)c1ccc(-c2nnc(-c3ccc(F)c(F)c3)o2)cc1`, the MIC is 0.08 µg/mL (≈ 0.148 µM).

In the next series the test system is Aspergillus fumigatus. The experiment in a line: Antifungal activity against Aspergillus fumigatus MYA626 after 48 hrs by CLSI M38-A2 protocol based assay. The series is classed as functional. The following applies: MYA626, 48 h, read-out: MIC100.
For the molecule `O=C(N[C@@H](Cn1ccnc1)c1ccc(Cl)cc1Cl)c1ccc(-c2nnc(-c3ccc(F)c(F)c3)o2)cc1`, the MIC is 0.78 µg/mL (≈ 1.44 µM).

Test system in a further series: not listed separately
The experiment in a line: in vitro. As to conditions: human, liver microsomes.
The molecule `O=C(N[C@@H](Cn1ccnc1)c1ccc(Cl)cc1Cl)c1ccc(-c2nnc(-c3ccc(F)c(F)c3)o2)cc1` registered a CLint scaled at 0.75 h, 1 µM of 7.53 mL/min/kg.

Test system in another series: not listed separately
The experiment in a line: in vitro. As to conditions: human, liver microsomes. The source holds these as a separate data set.
Take `O=C(N[C@@H](Cn1ccnc1)c1ccc(Cl)cc1Cl)c1ccc(-c2nnc(-c3ccc(F)c(F)c3)o2)cc1`: the CLhep predicted at 0.75 h, 1 µM is 5.54 mL/min/kg.

Test system in another series: not listed separately
The experiment in a line: in vitro. The following applies: Sprague-Dawley, rat, liver microsomes.
For `O=C(N[C@@H](Cn1ccnc1)c1ccc(Cl)cc1Cl)c1ccc(-c2nnc(-c3ccc(F)c(F)c3)o2)cc1`, the CLint scaled at 0.75 h, 1 µM came to 31 mL/min/kg.

Test system in the next series: not listed separately
The experiment in a line: in vitro. The following applies: Sprague-Dawley, rat, liver microsomes. This is another data set of the same source.
As for `O=C(N[C@@H](Cn1ccnc1)c1ccc(Cl)cc1Cl)c1ccc(-c2nnc(-c3ccc(F)c(F)c3)o2)cc1`, the CLhep predicted at 0.75 h, 1 µM was 21 mL/min/kg.

Test system in the next series: not listed separately
As to the kind of experiment: in vitro. The following applies: CD-1, mouse, liver microsomes.
`O=C(N[C@@H](Cn1ccnc1)c1ccc(Cl)cc1Cl)c1ccc(-c2nnc(-c3ccc(F)c(F)c3)o2)cc1` came in with a CLint scaled at 0.75 h, 1 µM of 55 mL/min/kg.

Test system in another series: not listed separately
As to the kind of experiment: in vitro. As to conditions: CD-1, mouse, liver microsomes. The source holds these as a separate data set.
On to `O=C(N[C@@H](Cn1ccnc1)c1ccc(Cl)cc1Cl)c1ccc(-c2nnc(-c3ccc(F)c(F)c3)o2)cc1`, for which the CLhep predicted at 0.75 h, 1 µM is 34 mL/min/kg.

The test system of the next series is Aspergillus fumigatus. As to the kind of experiment: Antifungal activity against Aspergillus fumigatus after 48 hrs.
Settings: not given
For the molecule `C[C@@H](c1ncncc1F)[C@](O)(Cn1cncn1)c1ccc(F)cc1F` [VORICONAZOLE], the MIC turned out to be 0.7 µg/mL (≈ 2 µM).
